TRPC4 block: inhibitors of mouse TRPC4 channel; HEK293 TRPC4beta/mu-opioid, DAMGO-evoked Fluo4 calcium flux; hits give low values; 0.39% of 300,000 active; Q9QUQ5; B-score at 10 µM;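 active means B-score over 3 SD under the library average, no early fluorescence shift, positive overall ratio signal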
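Assay system: HEK293 cells with stable TRPC4beta plus mu-opioid receptor expression; Probe or stimulus: DAMGO in two steps, submaximal then maximal; Dosing: single-point compound dosing; Measured by: Fluo4 calcium-dye fluorescence, kinetic read; Read-out basis: B score from integrated Fluo4 fluorescence ratio.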
Kir21 block: blocks the mouse Kir2.1 inward-rectifier potassium channel | 0.85% of 310,000 active | HEK293-Kir2.1, FluxOR thallium flux fluorescence; hits give low values | B-score at 10 µM | P35561;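 active means fluorescence ratio B-score at or below minus 3 SD of library scores, with starting-brightness B-score within 2 SD, cut at about -4.2 in these data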;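 further: channel flux triggered by added potassium and thallium sulfate stimulus; B-score of peak minus minimum fluorescence over baseline after thallium stimulus; more negative B-score means stronger Kir2.1 block with less thallium influx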
TRPC6 act: mouse TRPC6 channel activation | Q61143 | HEK293-TRPC6 membrane potential dye fluorescence; hits give high values | B-score at 10 µM | 0.13% of 310,000 active | AID 2550;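 active means B-score of the integrated fluorescence ratio above library mean plus 3 SD, and starting fluorescence ratio within library mean plus 5 SD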;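 further: higher score means more depolarization so channel activation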
TRPC6 inhibitor: blocks the mouse TRPC6 cation channel. AID 2553. HEK293-TRPC6, membrane potential dye, ACh-evoked depolarization; hits give low values. B-score at 10 µM. 1.1% of 310,000 active;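 active means B-score under library mean minus 3 SD, initial fluorescence not abnormally high, positive integrated signal ratio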;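 further: B-score derived from integrated fluorescence ratio over the kinetic read; more negative B-score means stronger inhibition of depolarization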
TRPC4 potent: allosterically enhances the mouse TRPC4 cation channel; Q9QUQ5; HEK293 TRPC4beta/mu-opioid, DAMGO EC20, Fluo-4 Ca2+ flux; hits give high values; B-score at 10 µM; 0.42% of 310,000 active; AID 2227;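 active means B-score of calcium response area above 5 SD of library B-scores, with initial fluorescence ratio within 5 SD of library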;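 further: B-score of integrated fluorescence ratio over time as area under calcium response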
TRPC4 act: opens the mouse TRPC4 cation channel. Q9QUQ5. HEK293 TRPC4beta/mu-opioid, Fluo4 calcium fluorescence; hits give high values. B-score at 10 µM. 0.49% of 310,000 active. AID 2237;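 active means B-score above 5 SD of library B-scores, and initial fluorescence ratio not above library mean plus 5 SD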;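 further: positive B-score marks a calcium rise read as TRPC4 activation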
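Technique: kinetic Fluo4 calcium fluorescence; Test system: TRPC4beta and mu-opioid receptor HEK293 stable cells; Measure: B-scored integrated calcium fluorescence ratio; Benchmarks: low control buffer alone, high control maximal DAMGO; Schedule: 45 min room-temperature Fluo4 loading, 110 s read.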
TRPC4 sel inh 2: second check of whether TRPC6 inhibitors also affect mouse TRPC4 | shares compounds with TRPC6 inhibitor | inhibition, % at 10 µM | AID 2776 | HEK293 TRPC4/MOR, membrane potential dye fluorescence; channel activated by saturating DAMGO dose | 42% of 920 active;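 active means compounds whose fluorescence signal differed from control wells by over 3 SD, either direction, in both duplicate plates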
TRPC4 spec: mouse TRPC4 off-target activity of TRPC6 inhibitors. shares compounds with TRPC6 inhibitor. HEK293 TRPC4/mu-opioid, membrane potential fluorescence. activity change, negative = inhibition, % at 10 µM. 61% of 920 active;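 active means rise or fall in signal beyond 3 SD of buffer-only wells in both replicate plates, either sign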;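 further: integrated kinetic ratio of fluorescence range over baseline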
HEK293 MPD ctr 2-1: second check of TRPC6 inhibitor effects in parental HEK293 cells; shares compounds with TRPC6 inhibitor; parental HEK293 membrane potential dye fluorescence; maximal acetylcholine challenge after compound addition; signal change vs control, % at 10 µM; 31% of 920 active;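 active means membrane potential signal moving either way by over 3 SD of the maximum-effect control, in both duplicate plates, meaning non-specific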
HEK293 MPD ctr-1: checks TRPC6 inhibitor effects in parental HEK293 cells; AID 2780; parental HEK293 membrane potential dye fluorescence; 60% of 920 active; membrane potential signal change, % at 10 µM; shares compounds with TRPC6 inhibitor;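 active means membrane potential signal shifting up or down by more than 3 SD of buffer-only wells, on both duplicate plates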
HEK293 MPD ctr-2: checks TRPC6 modulator effects in parental HEK293 cells; shares compounds with TRPC6 inhibitor; membrane potential dye fluorescence; membrane potential signal change, % at 10 µM; 51% of 2,400 active;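 active means membrane potential signal moves up or down beyond 5 SD from buffer-only wells, on both duplicate plates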
HEK293 MPD ctr 2-2: second check of TRPC6 modulator effects in parental HEK293 cells | shares compounds with TRPC6 inhibitor | membrane potential dye fluorescence; after compound, maximal acetylcholine stimulation | inhibition, % at 10 µM | 14% of 2,400 active | AID 488926;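 active means membrane potential signal drops by more than 5 SD from the mean control signal, in both duplicate plates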;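 further: plate controls were acetylcholine ECmax control wells for no effect and buffer only wells for full effect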
TRPC4 ctr mod: mouse TRPC4 off-target activity of TRPC6 modulators; shares compounds with TRPC6 inhibitor; percent change from control (negative = decrease, positive = increase), % at 10 µM; HEK293 TRPC4/mu-opioid, membrane potential fluorescence; 69% of 2,400 active;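 active means membrane potential signal moved up or down beyond 5 SD of buffer control wells, in both duplicate plates, actives on both sides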;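 further: plate controls were assay buffer wells for no effect and DAMGO maximal-effect wells for full effect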
TRPC4/MOR inh 2: mouse TRPC4 off-target activity of TRPC6 modulators, second screen. HEK293 TRPC4/mu-opioid, membrane potential dye fluorescence; stimulated with maximal-effect DAMGO. 55% of 2,400 active. shares compounds with TRPC6 inhibitor. inhibition, % at 10 µM;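 active means drop in membrane potential signal beyond 5 SD of the control wells in both duplicate plates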;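 further: TRPC4 counter screen for TRPC6 hits run under conditions tuned for TRPC6 not TRPC4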
TRPC6 inh conf: confirmation of mouse TRPC6 inhibitors; shares compounds with TRPC6 inhibitor; 43% of 3,300 active; inhibition, % at 10 µM; HEK293-TRPC6, membrane potential dye, ACh-evoked depolarization;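 active means fluorescence ratio falls more than 5 SD below the full-stimulation control mean, in both duplicate runs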;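 further: integrated fluorescence ratio of peak minus minimum over baseline after agonist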
TRPC6 act conf: mouse TRPC6 activator confirmation; shares compounds with TRPC6 inhibitor; HEK293-TRPC6 membrane potential dye fluorescence, FDSS; activation, % at 10 µM; 11% of 2,800 active; AID 488961;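 active means ratio signal rise beyond 5 SD above unstimulated control wells' mean, seen in both duplicate runs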;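 further: plate controls were buffer EC0 wells for no effect and acetylcholine ECmax response for full effect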
The depositor's hits bear a star; i = inactive; nt = no result shown. Hits are enriched below; roughly 3% of the tested compounds scored in any of these assays.

SMILES	TRPC4 block	Kir21 block	TRPC6 act	TRPC6 inhibitor	TRPC4 potent	TRPC4 act	TRPC4 sel inh 2	TRPC4 spec	HEK293 MPD ctr 2-1	HEK293 MPD ctr-1	TRPC6 inh conf	others
COc1ccc(C2C(C(N)=O)=C(C)Nc3nc(CCCO)nn32)cc1OC (stereo not drawn)	i	-1.9	i	-5.9*	i	i	nt	nt	nt	nt	i	HEK293 MPD ctr-2=i;HEK293 MPD ctr 2-2=i;TRPC4 ctr mod=i;TRPC4/MOR inh 2=i;TRPC6 act conf=i
O=C(CNCc1cccnc1)Nc1cc(C(F)(F)F)ccc1N1CCOCC1	i	0.91	i	i	i	i	nt	nt	nt	nt	nt
Cc1ccc(C(=O)Nc2ccc(N3CCN(C)CC3)cc2)cc1C	i	0.26	i	-6.1*	i	i	nt	nt	nt	nt	42%*	HEK293 MPD ctr-2=i;HEK293 MPD ctr 2-2=i;TRPC4 ctr mod=-15%*;TRPC4/MOR inh 2=44%*;TRPC6 act conf=i
CC(C)CNC(=O)c1ccccc1NC(=O)CN(c1ccccc1)S(=O)(=O)N(C)C	i	0.08	i	i	i	i	nt	nt	nt	nt	nt
COC(=O)c1ccc(NC2(C#N)C(=O)Nc3ccccc32)cc1 (stereo not drawn)	i	-1.1	i	-8.5*	i	i	i	i	i	i	88%*
COc1ccc(NS(=O)(=O)c2cccc(C(=O)Nc3cccc(C(=O)O)c3)c2)cc1	i	0.14	i	i	i	i	nt	nt	nt	nt	nt
CCOc1ccc(NC(=O)C(NC(=O)C2CCC(C)CC2)C(C)C)cc1 (stereo not drawn)	i	0.8	i	-5.7*	i	i	nt	nt	nt	nt	i	HEK293 MPD ctr-2=i;HEK293 MPD ctr 2-2=i;TRPC4 ctr mod=i;TRPC4/MOR inh 2=i;TRPC6 act conf=i
Cc1nc(C(=O)NC2CCCCC2)sc1C1(C)CC(c2cccnc2)=NO1 (stereo not drawn)	i	1.2	i	i	i	i	nt	nt	nt	nt	nt
NC(=O)N/N=C/c1coc2ccc3ccccc3c2c1=O	i	0.28	i	-5*	i	i	nt	nt	nt	nt	i	HEK293 MPD ctr-2=-62%*;HEK293 MPD ctr 2-2=i;TRPC4 ctr mod=-16%*;TRPC4/MOR inh 2=i;TRPC6 act conf=i
COc1ccc(-c2csc(NC(=O)C3CCN(c4ncnc5sc(C)c(C)c45)CC3)n2)cc1OC	i	0.4	i	i	i	i	nt	nt	nt	nt	nt
CN(C)CCN(Cc1ccco1)C(=O)c1oc2ccccc2c1NC(=O)COc1ccccc1	i	-4	i	-5.7*	i	i	nt	nt	nt	nt	55%*	HEK293 MPD ctr-2=90%*;HEK293 MPD ctr 2-2=i;TRPC4 ctr mod=i;TRPC4/MOR inh 2=85%*;TRPC6 act conf=i
